# Measured values as given in ChEMBL document CHEMBL4270666, “Development of Dihydrodibenzooxepine Peroxisome Proliferator-Activated Receptor (PPAR) Gamma Ligands of a Novel Binding Mode as Anticancer Agents: Effective Mimicry of Chiral Structures by Olefinic E/ Z-Isomers” (J Med Chem, 2018).
# Active and inactive are the calls of the source. The calls are words filed in the database; no cut-off is given here.
# Experiments:
# [1] = species on record: Mus musculus; experiment: Antidiabetic activity in db/db diabetic mouse model assessed as reduction in blood glucose levels relative to vehicle-treated control; type: functional; parameters: scale not given: the % may be the effect or the level left
# [2] = target: T1, Peroxisome proliferator-activated receptor gamma (Homo sapiens) (UniProt P37231); experiment: Agonist activity at PPARgamma in human MKN45 cells assessed as cell differentiation at 30 nM after 5 days by Hoechst 33342 staining-based assay relative to control
# T1 sequence (whole entry): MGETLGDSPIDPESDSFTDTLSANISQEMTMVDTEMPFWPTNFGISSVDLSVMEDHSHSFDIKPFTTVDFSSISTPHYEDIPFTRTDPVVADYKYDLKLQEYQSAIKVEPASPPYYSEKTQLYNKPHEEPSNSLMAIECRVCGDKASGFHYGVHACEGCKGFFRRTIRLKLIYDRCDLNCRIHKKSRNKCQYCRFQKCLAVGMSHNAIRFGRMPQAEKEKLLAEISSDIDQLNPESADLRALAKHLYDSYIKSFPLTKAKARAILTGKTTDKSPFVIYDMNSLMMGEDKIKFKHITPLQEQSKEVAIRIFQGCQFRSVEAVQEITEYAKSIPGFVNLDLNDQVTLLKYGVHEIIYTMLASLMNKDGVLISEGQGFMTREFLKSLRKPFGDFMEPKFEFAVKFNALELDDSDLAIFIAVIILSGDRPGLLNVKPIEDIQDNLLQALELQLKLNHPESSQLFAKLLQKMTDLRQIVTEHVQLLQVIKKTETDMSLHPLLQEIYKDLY
# Summary of the method: (§1)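 MKN45 cells grown in RPMI1640 with 10% FBS, penicillin/streptomycin, 37 °C, 5% CO2; seeded 2500 cells/well, exposed to compound (1-1000 nM, N = 3 per concentration) for 5 days. Hoechst 33342 nuclear stain, imaged; nuclear areas above 1,015.58 μm2 counted as aggregated clusters; aggregated-cluster area over total cell area gives aggregation rate, normalized to a reference agonist's maximum; EC50 at half-maximal activity.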
# [3] = target: T1, Peroxisome proliferator-activated receptor gamma (Homo sapiens); experiment: Transactivation of PPARgamma in human MKN45 cells assessed as increase in angptl4 gene expression at 10 to 100 nM after 72 hrs by quantitative PCR analysis; type: cell-based
# Summary of the method: (§2)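 MKN45 cells treated with compound for 72 h (N = 3 per concentration); cells washed in cold PBS, total RNA isolated, transcript levels measured by quantitative PCR and corrected to GAPDH; fold-induction expressed relative to control/baseline.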
# [4] = target: T1, Peroxisome proliferator-activated receptor gamma (Homo sapiens); experiment: Transactivation of PPARgamma in human MKN45 cells assessed as increase in adfp gene expression at 10 to 100 nM after 72 hrs by quantitative PCR analysis; type: cell-based; summary of the method: as §2
# [5] = target: T1, Peroxisome proliferator-activated receptor gamma (Homo sapiens); experiment: Agonist activity at PPARgamma in human MKN45 cells assessed as cell differentiation at 100 nM after 5 days by Hoechst 33342 staining-based assay; summary of the method: as §1
# [6] = target: T1, Peroxisome proliferator-activated receptor gamma (Homo sapiens); experiment: Transactivation of PPARgamma in human MKN45 cells assessed as decrease in vimentin gene expression at 10 to 100 nM after 72 hrs by quantitative PCR analysis; type: cell-based; summary of the method: as §2
# [7] = target: T2, Peroxisome proliferator-activated receptor gamma (Homo sapiens, UniProt P37231); experiment: Transactivation of GAL4-fused human PPARgamma transfected in HEK293BENA cells after 24 hrs by steady glo-luciferase reporter gene assay; type: cell-based
# T2 sequence (P37231 whole entry): T1 sequence (whole entry)
# [8] = target: T2, Peroxisome proliferator-activated receptor gamma; experiment: Transactivation of PPARgamma (unknown origin) transfected in human DRO cells after 24 hrs by dual luciferase reporter gene assay; type: cell-based
# [9] = Inhibition of cologenic growth of human DRO cells at 1 nM after 2 weeks by soft agar assay relative to control; type: functional; conditions: 336 h
Structure (SMILES),EC50 [7],further results
O=S(=O)(Nc1cc(Cl)c(Oc2cnc3ccccc3c2)c(Cl)c1)c1ccc(Cl)cc1Cl [INT131],,Activity [1]: 60%
CCCc1nc2c(C)cccc2n1Cc1ccc2c(c1)COc1ccccc1/C2=C(\C)c1noc(=O)[nH]1,,Activity [2]: 94%; Activity [3]: Active; Activity [4]: Active; Activity [5]: Active; Activity [6]: Active
CCCc1nc2c(CO)cccc2n1Cc1ccc2c(c1)COc1ccccc1/C2=C(\C)c1noc(=O)[nH]1,33 nM,
CCc1nc2c(C)cc(C)nc2n1Cc1ccc2c(c1)CCc1ccccc1/C2=C(\C)c1noc(=O)[nH]1,177 nM,
CCCc1nc2c(C(=O)NCCO)cccc2n1Cc1ccc2c(c1)COc1ccccc1/C2=C(\C)c1noc(=O)[nH]1,57 nM,
CCCc1nc(-c2ccncc2)cn1Cc1ccc2c(c1)COc1ccccc1/C2=C(\C)c1noc(=O)[nH]1,593 nM,
CCCc1nc2c(NS(C)(=O)=O)cccc2n1Cc1ccc2c(c1)COc1ccccc1/C2=C(\C)c1noc(=O)[nH]1,166 nM,
CCCc1nc2ccccc2n1Cc1ccc2c(c1)COc1ccccc1/C2=C(\C)c1noc(=O)[nH]1,2.7 nM,
CCCc1nc(-c2ccccc2)cn1Cc1ccc2c(c1)COc1ccccc1/C2=C(\C)c1noc(=O)[nH]1,151 nM,
CCCCCS(=O)(=O)NC(=O)c1ccc2nc(C)n(Cc3ccc(Cl)cc3Cl)c2c1 [ATX08-001],163 nM,
CCc1nc2c(C)cc(C)nc2n1Cc1ccc2c(c1)COc1ccccc1/C2=C(\C)c1noc(=O)[nH]1,84 nM,
Cc1cc(Oc2ccc3nc(COc4ccc(CC5SC(=O)NC5=O)cc4)n(C)c3c2)cc(C)c1N (configuration not stated) [EFATUTAZONE],,EC50 [8]: 1 nM; inhibition at 0.001 µM [9]: 63%
